Results taken from ChEMBL document CHEMBL1122527, “Design, synthesis, and testing of potential antisickling agents. 5. Disubstituted benzoic acids designed for the donor site and proline salicylates designed for the acceptor site” (J Med Chem, 1984).

Legend:
[1] = Evaluated for antisickling activity, and ratio was calculated as solubility HbS (g/dL) / solubility HbS control(g/dL) at a concentration of 20 mM; assay type: functional
Method in brief: (§1)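 Hofrichter-type antigelling assay. Acids were dissolved as sodium salts (sodium bicarbonate) at 0.18 M stock in 0.15 M phosphate, pH 7.4. Aliquots went into HbS (stock around 35 g%) with dithionite as deoxygenant; EPR tubes were sealed and spun. Final drug was 5, 10, 20 and 40 mM. Each six-tube run held a buffer-only deoxy-HbS control and a 40 mM phenylalanine standard. Ratio = soluble HbS with drug / control (g/dL).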

[2] = Control value of dHbS(no. of runs=1); assay type: functional
Method in brief: (§2)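 Deoxy-HbS control tube with buffer in place of the compound: HbS in 0.15 M phosphate was deoxygenated with dithionite (1.06 M stock) in a sealed EPR tube. It was spun with each run's set of six tubes, alongside four drug tubes and a 40 mM phenylalanine standard. The value is the HbS solubility in g/dL, used as the denominator of the solubility ratio.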

[3] = Evaluated for antisickling activity, and ratio was calculated as solubility HbS (g/dL) / solubility HbS control(g/dL) at a concentration of 10 mM; assay type: functional; method in brief: as §1
[4] = Evaluated for antisickling activity, and ratio was calculated as solubility HbS (g/dL) / solubility HbS control(g/dL) at a concentration of 5 mM; assay type: functional; method in brief: as §1
[5] = Evaluated for antisickling activity, and initial HbS concentration was reported, values from different experiments (no. of runs=1); assay type: functional
Method in brief: (§3)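 Hofrichter-type antigelling assay: the compound was made up as its sodium salt (0.18 M stock) in 0.15 M phosphate buffer, pH 7.4, with sodium bicarbonate. It was diluted with buffer and added to HbS (about 35 g % in 0.15 M phosphate), then dithionite (1.06 M stock) was added and the EPR tubes were sealed. Final drug levels were 5, 10, 20 and 40 mM. Initial HbS (g/dL) is the level after drug and dithionite addition, the same in all six tubes of a run.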

[6] = Evaluated for antisickling activity, and ratio was calculated as solubility HbS compound (g/dL) / solubility HbS control(g/dL) at a concentration of 40 mM; assay type: functional; method in brief: as §1
[7] = Compound was evaluated for antisickling activity, and initial HbS concentration was reported, values from different experiments (no. of runs=1)
[8] = Control value of dHbS (no. of runs=1); assay type: functional; method in brief: as §2
[9] = Control value of dHbS(no. of runs=2); assay type: functional; method in brief: as §2
[10] = Evaluated for antisickling activity, and initial HbS concentration was reported, values from different experiments (no. of runs=2); assay type: functional; method in brief: as §3
[11] = Compound was evaluated for antisickling activity, and initial HbS concentration was reported, values from different experiments (no. of runs=3); assay type: functional; method in brief: as §3
[12] = Control value of dHbS(no. of runs=3); assay type: functional; method in brief: as §2
[13] = Control value of dHbS (no. of runs=2); assay type: functional; method in brief: as §2
[14] = Compound was evaluated for antisickling activity, and initial HbS concentration was reported, values from different experiments (no. of runs=1); assay type: functional; method in brief: as §3
[15] = Compound was evaluated for antisickling activity, and ratio was calculated as solubility HbS compound (g/dL) / solubility HbS control(g/dL) at a concentration of 40 mM (for 173 assays); assay type: functional
Method in brief: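 Phenylalanine reference standard at 40 mM, included in every six-tube set of the sealed-tube dithionite-deoxygenated HbS sedimentation solubility assay, pH 7.4 phosphate. Ratio = soluble HbS with Phe / soluble HbS in the buffer control (g/dL). Reported as mean and standard deviation over 173 assays.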

SMILES	Ratio [1]	Control value [2]	Ratio [3]	Ratio [4]	Concentration [5]	Ratio [6]	Concentration [7]	Control value [8]	Control value [9]	Concentration [10]	Concentration [11]	Control value [12]	Control value [13]	Concentration [14]	Ratio [15]
CC(C)(C)C(=O)N1CCCC1C(=O)O (stereo unspecified)	1.05	16.1 g/dL	1.05	1.03	22.9 g/dL	1.07	–	–	–	–	–	–	–	–	–
O=C(O)COc1cc(NC(=O)c2ccc(Cl)cc2)cc(C(=O)O)c1	1.34	–	1.16	1.07	–	1.38	24 g/dL	17.1 g/dL	–	–	–	–	–	–	–
CC(C)(C)C(=O)N1CCCC1C(=O)Oc1ccccc1C(=O)O (stereo unspecified)	1.03	16.5 g/dL	1	0.993	22.9 g/dL	1.08	–	–	–	–	–	–	–	–	–
CC(C)(C)CC(=O)N1CCCC1C(=O)Oc1ccccc1C(=O)O (stereo unspecified)	0.995	–	1.02	0.991	–	1.05	–	–	17.6 g/dL	28.3 g/dL	–	–	–	–	–
O=C(O)c1ccccc1OC(=O)C1CCCN1C(=O)Cc1ccccc1 (stereo unspecified)	1.05	17.1 g/dL	1.03	1.03	24.6 g/dL	1.15	–	–	–	–	–	–	–	–	–
CC(C)(Oc1ccc(CCNC(=O)c2ccc(Cl)cc2)cc1)C(=O)O	0.981	–	0.932	0.954	–	1.2	–	–	–	–	24.8 g/dL	18.2 g/dL	–	–	–
O=C(O)C1CCCN1C(=O)Cc1ccccc1 (stereo unspecified)	1.06	–	1.01	1	–	1.13	–	–	–	24.5 g/dL	–	–	17.6 g/dL	–	–
O=C(O)COc1cc(NC(=O)c2ccccc2)cc(C(=O)O)c1	1.16	–	1.09	1.06	–	1.37	–	–	17.4 g/dL	23.8 g/dL	–	–	–	–	–
O=C(O)c1ccccc1OC(=O)C1CCCN1C(=O)c1ccccc1 (stereo unspecified)	1.01	–	1	0.999	–	1.03	–	–	17.2 g/dL	24.5 g/dL	–	–	–	–	–
O=C(O)COc1cc(NC(=O)c2ccc(Br)cc2)cc(C(=O)O)c1	1.24	17.4 g/dL	1.08	1.02	24 g/dL	1.32	–	–	–	–	–	–	–	–	–
O=C(O)c1ccccc1OC(=O)C1CCCN1C(=O)COc1ccccc1 (stereo unspecified)	1.02	17.1 g/dL	1.02	0.987	24 g/dL	1.08	–	–	–	–	–	–	–	–	–
CCCCCCCC(=O)Nc1cc(OCC(=O)O)cc(C(=O)O)c1	1.23	16.3 g/dL	1.1	1.04	24.3 g/dL	1.43	–	–	–	–	–	–	–	–	–
O=C(O)c1ccccc1OC(=O)C1CCCN1C(=O)CCc1ccccc1 (stereo unspecified)	0.983	–	0.988	–	–	0.951	–	–	–	–	–	–	–	23.4 g/dL	–
CCC(=O)Nc1cc(OCC(=O)O)cc(C(=O)O)c1	1.07	16.6 g/dL	1.03	1	24.3 g/dL	1.15	–	–	–	–	–	–	–	–	–
O=C(O)c1ccccc1OC(=O)C1CCCN1C(=O)CCC(O)c1ccccc1 (stereo unspecified)	1	–	0.98	0.99	–	1.15	–	–	17.6 g/dL	24.5 g/dL	–	–	–	–	–
O=C(O)COc1cc(NC(=O)c2ccc(Cl)c(Cl)c2)cc(C(=O)O)c1	1.35	–	1.19	1.09	–	1.45	–	–	–	–	24.8 g/dL	16.9 g/dL	–	–	–
N[C@@H](Cc1ccccc1)C(=O)O	1.09	–	1.05	1.04	–	1.18	–	–	17.3 g/dL	24.5 g/dL	–	–	–	–	1.18
